# A selection: hits, their analogues and other compounds. The true share with any hit is near 3.2%.
# PfHsp90 yeast 2 = inhibits growth of yeast expressing Plasmodium falciparum Hsp90; S. cerevisiae expressing PfHsp90, BacTiter-Glo ATP, 48 h; yeast lacking PDR1 and PDR3 efflux regulators; inhibition, % at 9.4 µM; hit rate 0.32% among 310,000; AID 504621;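 active means every replicate shows inhibition above about 80%, whatever the replicate mean, limit read from the data; inconclusive means mean inhibition reaches the set limit but some replicate falls short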;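 further: 0% = DMSO neutral controls and 100% = 20 µM radicicol positive controls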
# Cneo AK release = causes C. neoformans cell lysis. hit rate 0.2% among 360,000. lysis activity, % at 15 µM. adenylate kinase release luminescence, 4 h; normalised: neutral wells 0, clomiphene wells 100. AID 651654;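 active means mean lysis activity across replicates of at least 80%, whatever share of replicates individually reach that level; inactive means mean lysis activity below 80%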
#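 Material – log-phase Cryptococcus neoformans yeast cells · Input – 5 × 10^6 yeast cells/mL · Medium – fresh YPD growth medium · Doses – single compound concentration per well · Timing – static 4 h at 37 °C with compound, 1 h detection · Detection – adenylate kinase release luminescence · Read-out – signal increase indicating cell lysis · Control set – Clomiphene as positive lysis control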
# DENV2 CPE rescue = protects cells from dengue virus 2 cytopathic effect; CPE inhibition, % at 9.99 µM; hit rate 1.7% among 350,000; DENV2-infected cells, cytopathic effect rescue, plate reader; in the data active means CPE inhibition above about 20%, passing the limit was not always enough; inconclusive means no clear call, values can overlap the other calls; tested in BHK-21 cells;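 further: 0% = median of neutral control wells and 100% = median of positive control wells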
# MLL AF4-AF9 inh = MLL-AF4/AF9 protein interaction inhibition; inhibition, % at 10 µM; hit rate 0.47% among 350,000; AlphaScreen, biotin-AF4 peptide binding to FLAG-AF9; AID 651704; P42568;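 active means every replicate reaching a set inhibition limit, whatever the replicate mean, cut at about 25% in these data; inconclusive means mean inhibition reaches that limit but some replicates miss it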;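 further: 0% = plate neutral control median and 100% = total signal loss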
# S100A4 inh HTS = inhibitors of human S100A4 binding to myosin IIA peptide. S100A4/TAMRA-MyoIIA peptide fluorescence polarization. hit rate 0.14% among 360,000. AID 652163. inhibition, % at 10.7 µM. P26447;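 active means mean inhibition of at least 70% across replicates, with every replicate also reaching that level; inconclusive means mean inhibition reaches 70% but some replicates fall short; inactive means mean inhibition below 70%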
# Target sequence (P26447 whole entry, looked up): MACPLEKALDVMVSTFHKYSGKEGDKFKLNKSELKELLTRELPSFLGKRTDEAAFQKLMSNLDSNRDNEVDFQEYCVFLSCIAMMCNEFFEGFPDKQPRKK
#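 incubation = readout 5 min after mixing, signal stable up to 60 min | system = S100A4 monomer protein | buffer or medium = HEPES pH 7.2 with CaCl2, KCl, NaCl, DTT, Triton | benchmarks = neutral control DMSO, positive control TFP | also added = fluorescent myosin IIA peptide, 5 nM | compound dosing = one concentration per compound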
# rRNA inh HTS = inhibits bacterial ribosomal RNA function over humanized ribosomes; E. coli WT GFP vs humanized-ribosome RFP mutants, fluorescence, 24 h; stronger effect = lower value; DMSO median 0, no signal -100; GFP signal change (wild-type ribosome), % (test concentration not listed); hit rate 1.6% among 350,000; AID 720706;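 active means significant combined selectivity score with lowered wild-type GFP, culture density cut under 30%, mutant RFP and density less affected; inactive means any of these conditions unmet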
# Active calls of the source: *; ? = inconclusive; . = no result shown.
SMILES,PfHsp90 yeast 2,Cneo AK release,DENV2 CPE rescue,MLL AF4-AF9 inh,S100A4 inh HTS,rRNA inh HTS
Cc1ccc(S(=O)(=O)Oc2ccccc2/C=N/Nc2ccc(C(=O)O)cc2)cc1,7,0,-3,3,-3,-33*
Cc1noc(C)c1S(=O)(=O)N(C)C[C@H]1OCCCC[C@@H](C)Oc2ccc(NS(=O)(=O)c3ccc(Cl)cc3)cc2C(=O)N([C@@H](C)CO)C[C@H]1C,.,2,-14,2,57,-5
COc1ccc(-c2cnc3c(c2)C(=O)N([C@H](C)CO)C[C@@H](C)[C@@H](CN(C)C(=O)Cc2ccccn2)O3)cc1,.,-7,9,1,-2,5
COc1ccc(CN(C)C[C@H]2OCCCC[C@H](C)Oc3ccc(NC(=O)Nc4ccc5c(c4)OCO5)cc3C(=O)N([C@@H](C)CO)C[C@@H]2C)cc1,.,8,-3,22,29,-2
O=C(O)CC1(CC(=O)NCc2ccncc2)CCCCC1,6,1,2,-2,0,16
COc1ccc([C@H]2CC=CC[C@@H](C)Oc3ccccc3C(=O)N(C)[C@H](C)C(=O)N2)c(OC)c1 (mixture of isomers),.,.,.,.,.,-2
CO[C@@H]1CN(C)C(=O)c2cc(NC(=O)c3ccc(F)cc3)ccc2OC[C@@H](C)N(C(=O)CN(C)C)C[C@H]1C,.,2,-6,3,3,0
COCC(=O)N1[C@@H](CO)[C@@H](c2ccccc2)C12CN(C(=O)c1cccc(F)c1)C2,.,.,29*,-6,2,2
C[C@H](CO)N1C[C@H](C)[C@H](CN(C)C(=O)c2ccc(F)cc2)Oc2ncc(C#CCN(C)C)cc2C1=O,.,64,35*,-4,12,4
COc1ccc(C(=O)Nc2ccc3ncccc3c2)cc1,17,-8,4,1,-1,-4
COCCN1C(=O)CN(S(C)(=O)=O)CC1(C)C(=O)NCc1ccccc1 (configuration not stated),.,.,5,.,-2,.
CCOc1ccccc1OCCCC(=O)N1CCN(S(=O)(=O)c2ccccc2C#N)CC1,.,1,0,-9,0,-1
CC(=O)NC[C@@H]1[C@@H](c2ccc(C3=CCCC3)cc2)[C@H](CO)N1C(=O)NC(C)C,.,15,-9,-1,1,1
CC(=O)C1=C(C)N(Cc2ccccc2)C(=O)N[C@@H]1c1cccc(C(F)(F)F)c1,-15,1,-20,10,-5,-21*
CCCCCSc1nncc(=O)[nH]1,.,1,.,.,.,.
COCC#Cc1ccc2c(c1)O[C@H](CN(C)C(=O)NC(C)C)[C@H](C)CN([C@@H](C)CO)S2(=O)=O,.,66,1,-1,6,2
O=C(C[C@@H]1CC[C@@H](NC(=O)CC2CC2)[C@H](CO)O1)NCc1ccc(Cl)cc1,.,50,4,-13,135*,1
CO[C@@H](CN(C)Cc1ccc2c(c1)OCO2)[C@@H](C)CN(C(=O)c1ccccc1)[C@H](C)CO,.,96*,?,0,3,4
C[C@@H]1CCCCO[C@@H](CN(C)C(=O)Cc2ccccc2)[C@@H](C)CN([C@@H](C)CO)C(=O)c2cc(NC(=O)C3CCCCC3)ccc2O1,.,-2,1,.,.,2
CC(=O)Nc1cccc(C(=O)OC(C)C(=O)NC(=O)NC2CCCCC2)c1 (configuration not stated),.,3,23*,0,-3,-3
O=C(NCc1nnc(SCc2ccccc2)n1-c1ccc(F)cc1)C12CC3CC(CC(C3)C1)C2,-4,4,0,5,-1,-52
O=C(NC1CCCCCC1)c1cc2ccccc2oc1=O,-24,1,0,-2,2,-24*
COc1ccc(S(=O)(=O)N2CCCCCC2)cc1C(=O)N(C)Cc1ccc(C(C)(C)C)cc1,22,-1,59*,2,4,-24
CCCSc1nc2c(cnn2-c2ccccc2)c(=O)n1N,-3,1,18,-2,-4,-19*
CN1C(=O)c2cc(NC(=O)C3CCC3)ccc2OC[C@H]2O[C@@H](CC(=O)NCCc3ccncc3)CC[C@H]21,.,.,21*,-1,14,0
